The record followed here is ChEMBL document CHEMBL4354849, “[1,2,5]Oxadiazolo[3,4-b]pyrazine-5,6-diamine Derivatives as Mitochondrial Uncouplers for the Potential Treatment of Nonalcoholic Steatohepatitis” (J Med Chem, 2020).

Series [1] can be described thus: Induction of mitochondrial uncoupling in rat L6 cells assessed as oxygen consumption rate measured over 90 mins by oxygen consumption rate by seahorse assay. The series is classed as mitochondria, Mitochondria.
The subject of the next series is L6. The experiment in a line: Induction of mitochondrial uncoupling in rat L6 cells assessed as oxygen consumption rate up to 50 uM measured over 90 mins by oxygen consumption rate by seahorse assay relative to <= 50 uM BAM15. To be noted: Mitochondria. The essentials: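 L6 rat myoblasts were seeded at 3.5 × 10⁴ cells/well and left to adhere overnight. Medium was switched to unbuffered DMEM with pyruvate and glutamine, pH 7.4, and cells were equilibrated 1 h at 37°C without CO₂. One concentration per well, 2 wells per condition, OCR followed over 90 min. The first three post-injection readings were averaged to build the dose curve. AUC above baseline was expressed relative to BAM15 run on each plate; EC50 came from a Hill fit with the bottom fixed at 100% baseline.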

Series [2] deals with Mus musculus. Description: Improvement in liver fibrosis in Stelic C57BL/6 mouse model of streptozotocin-induced NASH assessed as increase in plasma cholesterol at 10 mg/kg/day, po for 21 days. The format is functional, organism-based.
The test system of series [3] is Mus musculus. The experiment in a line: Effect on body weight in Stelic C57BL/6 mouse model of streptozotocin-induced NASH at 10 mg/kg/day, po for 21 days. The format is ADME, organism-based. To be noted: in vivo, 504 h.
The test system of series [4] is Mus musculus. The experiment in a line: Induction of hyperglycemia in Stelic C57BL/6 mouse model of streptozotocin-induced NASH at 10 mg/kg/day, po for 21 days. The format is organism-based. To be noted: in vivo, 504 h.
The test system of series [5] is Mus musculus. The experiment in a line: Improvement in liver fibrosis in Stelic C57BL/6 mouse model of streptozotocin-induced NASH assessed as liver fibrosis score at 10 mg/kg/day, po for 21 days by Picrosirius ed staining based assay (reference value: 0.91 +/- 0.25). The series is classed as functional.
Series [6] relates to Mus musculus. The experiment in a line: Effect on liver weight in Stelic C57BL/6 mouse model of streptozotocin-induced NASH at 10 mg/kg/day, po for 21 days. The series is classed as ADME, organism-based. To be noted: in vivo, 504 h.
Series [7] relates to Mus musculus. Description: Effect on ballooning in Stelic C57BL/6 mouse model of streptozotocin-induced NASH at 10 mg/kg/day, po for 21 days. The format is ADME, organism-based. To be noted: in vivo, 504 h.
Series [8] relates to Mus musculus. The experiment in a line: Improvement in liver fibrosis in Stelic C57BL/6 mouse model of streptozotocin-induced NASH assessed as effect on plasma AST level at 10 mg/kg/day, po for 21 days. The series is classed as functional, organism-based.
The subject of series [9] is Mus musculus. Description: Improvement in liver fibrosis in Stelic C57BL/6 mouse model of streptozotocin-induced NASH assessed as reduction in plasma triglyceride at 10 mg/kg/day, po for 21 days. The format is functional, organism-based.
The subject of series [10] is Mus musculus. Description: Effect on food intake in Stelic C57BL/6 mouse model of streptozotocin-induced NASH assessed as reduction in food intake at 10 mg/kg/day, po for 21 days. Also noted: scale not given: the % may be the effect or the level left. To be noted: in vivo, 504 h. The format is ADME, organism-based.
For series [11], the system named is Mus musculus. Description: Improvement in liver fibrosis in Stelic C57BL/6 mouse model of streptozotocin-induced NASH assessed as NAS score at 10 mg/kg/day, po for 21 days (reference value: 4.6 +/- 0.7). The format is functional.
Series [12] concerns Mus musculus. Description: Improvement in liver fibrosis in Stelic C57BL/6 mouse model of streptozotocin-induced NASH assessed as effect on liver Cd146 mRNA expression at 10 mg/kg/day, po for 21 days. The format is functional, organism-based.
Series [13] relates to Mus musculus. Description: Improvement in liver fibrosis in Stelic C57BL/6 mouse model of streptozotocin-induced NASH assessed as effect on liver Gfap mRNA expression at 10 mg/kg/day, po for 21 days. The series is classed as functional, organism-based.

Active and inactive are the calls of the source. The calls are words filed in the database; no cut-off is given here.

Consider `Fc1ccccc1Nc1nc2nonc2nc1Nc1ccccc1C(F)(F)F`, for which the EC50 in [1] came out at 1400 nM. In addition, the Activity in the series with L6 came to 57%.
On the same counts, the results for `Oc1ccc(F)c(Nc2nc3nonc3nc2Nc2ccccc2F)c1` are 30000 nM and 45%.
As for `FC(F)(F)c1cc(Nc2nc3nonc3nc2Nc2cc(C(F)(F)F)cc(C(F)(F)F)c2)cc(C(F)(F)F)c1`, the concentration for a half-maximal effect (EC50) in series [1] is 6100 nM.
Still for that read-out and setting: to `Fc1cc(C(F)(F)F)ccc1Nc1nc2nonc2nc1Nc1ccc(C(F)(F)F)cc1F` belongs less than 1000 nM; to `Cc1ccccc1Nc1nc2nonc2nc1Nc1ccccc1C`, 2300 nM; to `Fc1ccccc1Nc1nc2nonc2nc1Nc1cccc(C(F)(F)F)c1F`, less than 370 nM.
`Cc1ccc(Nc2nc3nonc3nc2Nc2ccc(C)cc2)cc1`: the EC50 in series [1] is more than 20000 nM. The Activity in the series with L6 worked out at 59%.
The matching figures for `Fc1ccccc1Nc1nc2nonc2nc1Nc1ccccn1`: 9000 nM and 20%.
With `Fc1ccccc1Nc1nc2nonc2nc1Nc1cc(C(F)(F)F)cc(C(F)(F)F)c1`, the EC50 in series [1] was less than 370 nM.
The same measure, in the same setting: in the case of `Fc1ccc(C(F)(F)F)cc1Nc1nc2nonc2nc1Nc1cc(C(F)(F)F)ccc1F` it was less than 1000 nM; in that of `FC(F)(F)Oc1ccc(Nc2nc3nonc3nc2Nc2ccc(OC(F)(F)F)c(Br)c2)cc1Br`, 2200 nM.
As to `CCOc1ccc(Nc2nc3nonc3nc2Nc2ccccc2F)cc1`, the 50% effective concentration (EC50) in series [1] was 3800 nM.
Regarding `Fc1ccccc1Nc1nc2nonc2nc1Nc1ccc(C(F)(F)F)cc1`, the EC50 in series [1] was determined as 270 nM.
As for `COc1cccc(Nc2nc3nonc3nc2Nc2cccc(OC)c2)c1`, the EC50 in series [1] was more than 100000 nM. In addition, the Activity in the series on L6 turned out to be 43%.
On the same counts, the results for `FC(F)(F)Oc1cccc(Nc2nc3nonc3nc2Nc2cccc(OC(F)(F)F)c2)c1` are 1100 nM and 53%.
For `Fc1cc(F)c(Nc2nc3nonc3nc2Nc2c(F)cc(F)cc2F)c(F)c1`, the concentration giving a half-maximal response (EC50) in series [1] worked out at 1100 nM.
Turning to `Cc1ccccc1Nc1nc2nonc2nc1Nc1ccccc1F`, in series [1], the concentration for a half-maximal effect (EC50) is 1100 nM. Moreover, the Activity in the series with L6 amounted to 58%.
For `Cc1cccc(Nc2nc3nonc3nc2Nc2cccc(C)c2)c1`, in [1], the concentration for a half-maximal effect (EC50) was determined as 2100 nM. Further, the Activity with L6 was 22%.
For the compound `Fc1cc(I)ccc1Nc1nc2nonc2nc1Nc1ccc(I)cc1F`, the EC50 in [1] came out at 8800 nM.
On to `FC(F)(F)Oc1ccc(Nc2nc3nonc3nc2Nc2ccc(OC(F)(F)F)cc2)cc1`, for which, in [1], the EC50 is less than 5000 nM. For the same compound, the Activity in the series on L6 came to 14%.
For `O=C(Nc1ccc(Nc2nc3nonc3nc2Nc2ccccc2F)cc1)C(F)(F)F`, in series [1], the EC50 is 4100 nM.
Turning to `FC(F)(F)c1cccc(Nc2nc3nonc3nc2Nc2cccc(C(F)(F)F)c2)c1`, the half-maximal effective concentration (EC50) in series [1] was 700 nM. In addition, the Activity in the series on L6 was 28%.
For the compound `CCOc1cccc(Nc2nc3nonc3nc2Nc2cccc(OCC)c2)c1`, in series [1], the half-maximal effective concentration (EC50) was 10100 nM. For the same compound, the Activity in the series on L6 was 45%.
On the same counts, the results for `COc1ccc(Nc2nc3nonc3nc2Nc2ccccc2F)cc1` are 1600 nM and 52%.
On the same counts, the results for `Fc1ccc(Nc2nc3nonc3nc2Nc2ccccc2F)cc1` are 2300 nM and 65%.
As for `CCOc1ccccc1Nc1nc2nonc2nc1Nc1ccccc1F`, the 50% effective concentration (EC50) in series [1] worked out at 5600 nM. For the same compound, the Activity with L6 was found to be 15%.
On the same counts, the results for `CCOc1cccc(Nc2nc3nonc3nc2Nc2ccccc2F)c1` are 2200 nM and 28%.
On the same counts, the results for `Fc1ccccc1Nc1nc2nonc2nc1Nc1ccccc1OC(F)(F)F` are 1700 nM and 67%.
As for `Cc1ccc(Nc2nc3nonc3nc2Nc2ccc(C)c(C)c2)cc1C`, the 50% effective concentration (EC50) in [1] was more than 100000 nM.
As for `Fc1ccccc1Nc1nc2nonc2nc1Nc1cccc(C(F)(F)F)c1`, the concentration giving a half-maximal response (EC50) in series [1] is less than 1000 nM.
Consider `Fc1ccccc1Nc1nc2nonc2nc1Nc1cccc(F)c1F`, for which, in [1], the EC50 is 500 nM. Further, the Activity in the series on L6 was determined as 15%.
In the case of `Fc1ccc(Nc2nc3nonc3nc2Nc2ccccc2F)c(F)c1`, the EC50 in [1] worked out at 300 nM. The Activity with L6 stood at 22%.
Turning to `CCCc1nc2c(C)cc(-c3nc4ccccc4n3C)cc2n1Cc1ccc(-c2ccccc2C(=O)O)cc1` [TELMISARTAN], the outcome in the series with Mus musculus [2] and with Mus musculus [9] was Active. Besides, the Activity entry in the series on Mus musculus [3] is recorded as “Toxic”; with Mus musculus [4], “Toxic”; with Mus musculus [5], 0.6; with Mus musculus [6], “Toxic”; with Mus musculus [7], “Non-Toxic”; in the series with Mus musculus [10], 23%. In the series on Mus musculus [11], the Activity turned out to be 2.9. Moreover, the result in the series with Mus musculus [8], in the series with Mus musculus [12] and in the series on Mus musculus [13] was inactive.
Take `Fc1ccccc1Nc1nc2nonc2nc1NCCC(F)(F)F`: the 50% effective concentration (EC50) in series [1] is more than 100000 nM.
With `Cc1cccc(Nc2nc3nonc3nc2Nc2ccccc2F)c1`, in series [1], the EC50 is 1500 nM.
Still for that read-out and setting: in the case of `Fc1cc(F)cc(Nc2nc3nonc3nc2Nc2cc(F)cc(F)c2)c1` it was less than 1000 nM.
Same read-out and setting: in the case of `Fc1ccccc1Nc1nc2nonc2nc1NC1CCCCC1` it was 13400 nM; in that of `Fc1ccccc1Nc1nc2nonc2nc1Nc1ccc(OC(F)(F)F)cc1`, 1300 nM.
Turning to `Fc1ccccc1Nc1nc2nonc2nc1Nc1ccccc1`, the EC50 in [1] stood at 2200 nM. For the same compound, in the series with L6, the Activity stood at 65%.
Regarding `COc1cccc(Nc2nc3nonc3nc2Nc2ccccc2F)c1`, the EC50 in [1] came to 830 nM.
In the case of `COc1ccc(Nc2nc3nonc3nc2Nc2ccc(OC)cc2)cc1`, the EC50 in [1] was more than 100000 nM. In addition, the Activity with L6 was 14%.
With `C1CCC(Nc2nc3nonc3nc2NC2CCCC2)C1`, in series [1], the EC50 came to 45000 nM. Moreover, the Activity in the series on L6 was 20%.
On the same counts, the results for `FC(F)(F)c1ccccc1Nc1nc2nonc2nc1Nc1ccccc1C(F)(F)F` are 1000 nM and 39%.
In the case of `CCc1ccc(Nc2nc3nonc3nc2Nc2ccc(CC)cc2)cc1`, the concentration giving a half-maximal response (EC50) in series [1] amounted to 3900 nM.
Take `Fc1ccccc1Nc1nc2nonc2nc1Nc1cccc(OC(F)(F)F)c1`: the half-maximal effective concentration (EC50) in series [1] was found to be 600 nM. Besides, the Activity in the series with L6 was 8%.
In the case of `Cc1ccc(Nc2nc3nonc3nc2Nc2ccccc2F)cc1`, the EC50 in series [1] came out at 2100 nM.
As for `Fc1cc(Nc2nc3nonc3nc2Nc2ccc(C(F)(F)F)c(F)c2)ccc1C(F)(F)F`, in series [1], the 50% effective concentration (EC50) is 1700 nM.
Same read-out and setting: to `Fc1cc(Br)ccc1Nc1nc2nonc2nc1Nc1ccc(Br)cc1F` belongs less than 3000 nM.

In general, EC50 refers to the concentration giving half of the maximal effect.
